Reference: ChEMBL document CHEMBL1134641, “Progress toward the development of a safe and effective agent for treating reentrant cardiac arrhythmias: synthesis and evaluation of ibutilide analogues with enhanced metabolic stability and diminished proarrhythmic potential” (2001)

What was measured:
Canis familiaris [1] = assay: Atrial MAPD90 measured in canine 24-h Infarction model at an cumulative intravenous dose of 0.72 uM/kg; assay type: functional, Canis lupus familiaris, Cardiac atrium
Method in brief: (§1)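 Male mongrel dogs (16-22 kg) with LAD permanently ligated in two stages; studied 24 h later. […] given IV in sequential doses to cumulative 0.24, 0.72, 2.4 µmol/kg. Saline controls (n=8) received vehicle, then a single IV 2.4 µmol/kg dose at the end. Measurements taken at baseline and 15 min after each dose. Means ± SEM, paired t-test, p ≤ 0.05.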

Canis familiaris [2] = assay: Number of canine in which arrhythmias could not be induced at an cumulative intravenous dose of 0.72 uM/kg; assay type: functional, Canis lupus familiaris
Method in brief: (§2)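 Male mongrel dogs (16-22 kg) with LAD ligated in two stages, studied 24 h later. Programmed electrical stimulation at baseline and 15 min after each iv dose in saline (cumulative 0.24, 0.72, 2.4 µmol/kg). Saline controls then received a single 2.4 µmol/kg iv dose. Responses scored as NI (≤15 beats), NSVT (>15 beats, ends within 30 s), SVT (>30 s, needing pacing or cardioversion) or VF. A positive response was repeated.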

Canis familiaris [3] = assay: Number of canine in which arrhythmias could not be induced at an single intravenous dose of 2.4 uM/kg; assay type: functional, Canis lupus familiaris; method in brief: as §2
Canis familiaris [4] = assay: Idioventricular heart rate (IVR) measured in canine 24-h Infarction model at a single intravenous dose of 2.4 uM/kg; assay type: functional, Canis lupus familiaris; method in brief: as §1
Canis familiaris [5] = assay: Idioventricular heart rate (IVR) measured in canine 24-h Infarction model at an cumulative intravenous dose of 0.72 uM/kg; assay type: functional, Canis lupus familiaris; method in brief: as §1
Canis familiaris [6] = assay: Atrial effective refractory period (AERP) measured in canine just after inducing atrial flutter (AFL) termination by the compound at a dose of 9.6 uM/kg; assay type: functional, Canis lupus familiaris, Heart
Canis familiaris [7] = assay: Ventricular effective refractory (VEPR) period measured in canine 24-h Infarction model at an cumulative intravenous dose of 0.24 uM/kg; assay type: functional, Canis lupus familiaris, Heart
Method in brief: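 Male mongrel dogs (16-22 kg) with LAD permanently ligated in two stages, studied 24 h after ligation. Compound given in saline (6.0 µmol/mL) as sequential intravenous doses to reach cumulative 0.24, 0.72 and 2.4 µmol/kg. VERP and other measurements taken at baseline and 15 min after each dose. Saline-dosed dogs served as controls. Results are means ± SEM, paired t-test, p ≤ 0.05.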

Canis familiaris [8] = assay: Heart Rate measured in canine just after inducing atrial flutter (AFL) termination by the compound at a dose of 0.24 umol/kg; assay type: functional, Canis lupus familiaris
Canis familiaris [9] = assay: Number of canine in which nonsustained ventricular tachycardia (NSVT) was observed in PES-induced arrhythmias at an cumulative intravenous dose of 0.24 uM/kg; assay type: functional, Canis lupus familiaris, Cardiac ventricle; method in brief: as §2
Canis familiaris [10] = assay: Blood pressure measured in canine 24-h Infarction model at a single intravenous dose of 2.4 uM/kg; assay type: functional, Canis lupus familiaris; method in brief: as §1
Canis familiaris [11] = assay: QT interval measured in canine just after inducing atrial flutter (AFL) termination by the compound at a dose of 4.8 uM/kg; assay type: functional, Canis lupus familiaris, Heart
Method in brief: (§3)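 Conscious, sling-restrained dogs with chronically implanted electrodes, studied after 2 weeks of recovery. Sustained AFL (>5 min) induced. Compound in saline given iv every 5 min to cumulative 0.024-12.0 µmol/kg. At AFL termination, HR, QT (paced cycle length 300 ms), AERP and VERP measured. Measurements then taken 3 min after each further dose. Significance p≤0.05 vs baseline.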

Canis familiaris [12] = assay: Ventricular effective refractory period ([…]) measured in canine just after inducing atrial flutter (AFL) termination by the compound at a dose of 1.2 uM/kg; assay type: functional, Canis lupus familiaris, Heart
Method in brief: (§4)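 Conscious dogs, loosely restrained in a sling, with exteriorized electrode leads, studied 2 weeks after instrumentation. AFL was induced and counted as sustained if it lasted 5 min. Compound in saline given intravenously every 5 min to cumulative 0.024-12.0 µmol/kg. VERP was measured at AFL termination and 3 min after each dose. Results are means ± SEM versus baseline, p ≤ 0.05.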

Canis familiaris [13] = assay: QT interval measured in canine just after inducing atrial flutter (AFL) termination by the compound at a dose of 1.2 uM/kg; assay type: functional, Canis lupus familiaris, Heart; method in brief: as §3
Canis familiaris [14] = assay: Atrial MAPD90 measured in canine 24-h Infarction model at an cumulative intravenous dose of 2.4 uM/kg; assay type: functional, Canis lupus familiaris, Cardiac atrium; method in brief: as §1
Canis familiaris [15] = assay: Number of canine in which nonsustained ventricular tachycardia (NSVT) was observed in PES-induced arrhythmias at an single intravenous dose of 2.4 uM/kg; assay type: functional, Canis lupus familiaris, Cardiac ventricle; method in brief: as §2
Canis familiaris [16] = assay: Atrial MAPD90 measured in canine 24-h Infarction model at an cumulative intravenous dose of 0.24 uM/kg; assay type: functional, Canis lupus familiaris, Cardiac atrium; method in brief: as §1
Canis familiaris [17] = assay: Blood pressure measured in canine 24-h Infarction model at an cumulative intravenous dose of 0.24 uM/kg; assay type: functional, Canis lupus familiaris; method in brief: as §1
Canis familiaris [18] = assay: Ventricular effective refractory period ([…]) measured in canine just after inducing atrial flutter (AFL) termination by the compound at a dose of 0.24 umol/kg; assay type: functional, Canis lupus familiaris, Heart; method in brief: as §4
Canis familiaris [19] = assay: Heart Rate measured in canine just after inducing atrial flutter (AFL) termination by the compound at a dose of 0.6 umol/kg; assay type: functional, Canis lupus familiaris
Canis familiaris [20] = assay: Ventricular MAPD90 measured in canine 24-h Infarction model at a single intravenous dose of 2.4 uM/kg; assay type: functional, Canis lupus familiaris, Heart
Method in brief: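 Dogs 24 h after two-stage LAD ligation. Compound in saline given iv in sequential doses (cumulative 0.24, 0.72, 2.4 µmol/kg); saline controls then given a single 2.4 µmol/kg iv dose. HR, IVR, BP, QT, spontaneous arrhythmias/min, ERPs and MAPD90 measured at baseline and 15 min after each dose. Means ± SEM, paired t-test, p≤0.05.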

Canis familiaris [21] = assay: Idioventricular heart rate (IVR) measured in canine 24-h Infarction model at an cumulative intravenous dose of 2.4 uM/kg; assay type: functional, Canis lupus familiaris; method in brief: as §1
Canis familiaris [22] = assay: Heart rate measured in canine 24-h Infarction model at an cumulative intravenous dose of 0.72 uM/kg; assay type: functional, Canis lupus familiaris; method in brief: as §1
Canis familiaris [23] = assay: Atrial effective refractory period (AEPR) measured in canine 24-h Infarction model at a single intravenous dose of 2.4 uM/kg; assay type: functional, Canis lupus familiaris, Cardiac atrium; method in brief: as §1
Canis familiaris [24] = assay: Ventricular effective refractory period ([…]) measured in canine just after inducing atrial flutter (AFL) termination by the compound at a dose of 0.6 umol/kg; assay type: functional, Canis lupus familiaris, Heart; method in brief: as §4
Canis familiaris [25] = assay: Number of canine in which ventricular fibrillation (VF) was observed in PES-induced arrhythmias at an cumulative intravenous dose of 0.72 uM/kg; assay type: functional, Canis lupus familiaris, Cardiac ventricle; method in brief: as §2
Canis familiaris [26] = assay: Heart Rate measured in canine just after inducing atrial flutter (AFL) termination by the compound at a dose of 12.0 uM/kg; assay type: functional, Canis lupus familiaris
Canis familiaris [27] = assay: QT interval measured in canine just after inducing atrial flutter (AFL) termination by the compound at a dose of 0.24 umol/kg; assay type: functional, Canis lupus familiaris, Heart
Canis familiaris [28] = assay: Atrial effective refractory period (AERP) measured in canine just after inducing atrial flutter (AFL) termination by the compound at a dose of 0.24 umol/kg; assay type: functional, Canis lupus familiaris, Heart
Canis familiaris [29] = assay: Idioventricular heart rate (IVR) measured in canine 24-h Infarction model at an cumulative intravenous dose of 0.24 uM/kg; assay type: functional, Canis lupus familiaris; method in brief: as §1
Canis familiaris [30] = organism: Canis familiaris; assay: QT interval measured in canine just after inducing atrial flutter (AFL) termination by the compound; assay type: functional, Canis lupus familiaris, Heart; method in brief: as §3
Canis familiaris [31] = assay: Ventricular effective refractory period ([…]) measured in canine just after inducing atrial flutter (AFL) termination by the compound at a dose of 7.2 uM/kg; assay type: functional, Canis lupus familiaris, Heart; method in brief: as §4

SMILES: CCN(CCCCCC(C)(C)F)CCC[C@H](O)c1ccc(NS(C)(=O)=O)cc1.O=C(O)/C=C/C(=O)O
- Atrial MAPD90 (Canis familiaris [1]): 146 ms
- No. of canine (Canis familiaris [2]): 9
- No. of canine (Canis familiaris [3]): 7
- IVR (Canis familiaris [4]): 111 beats min-1
- IVR (Canis familiaris [5]): 130 beats min-1
- AERP (Canis familiaris [6]): 165 ms
- VERP (Canis familiaris [7]): 162 ms
- HR (Canis familiaris [8]): 128 beats min-1
- No. of canine (Canis familiaris [9]): 2
- BP (Canis familiaris [10]): 111 mmHg
- QT interval (Canis familiaris [11]): 207 ms
- VERP (Canis familiaris [12]): 144 ms
- QT interval (Canis familiaris [13]): 212 ms
- Atrial MAPD90 (Canis familiaris [14]): 163 ms
- No. of canine (Canis familiaris [15]): 0
- Atrial MAPD90 (Canis familiaris [16]): 148 ms
- BP (Canis familiaris [17]): 112 mmHg
- VERP (Canis familiaris [18]): 142 ms
- HR (Canis familiaris [19]): 111 beats min-1
- Ventricular MAPD90 (Canis familiaris [20]): 201 ms
- IVR (Canis familiaris [21]): 124 beats min-1
- HR (Canis familiaris [22]): 146 beats min-1
- AERP (Canis familiaris [23]): 179 ms
- VERP (Canis familiaris [24]): 141 ms
- No. of canine (Canis familiaris [25]): 0
- HR (Canis familiaris [26]): 122 beats min-1
- QT interval (Canis familiaris [27]): 196 ms
- AERP (Canis familiaris [28]): 160 ms
- IVR (Canis familiaris [29]): 138 beats min-1
- QT interval (Canis familiaris [30]): 202 ms
- VERP (Canis familiaris [31]): 140 ms
